Data set [1] concerns A549. Briefly: Antiproliferative activity against human A549 cells after 48 hrs by SRB assay. The class given is functional. Particulars: A549, 48 h. The essentials:
(§1)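 Seeded at 2 500 cells/well, per doubling time. Compounds were dissolved in DMSO at 400× the top test concentration and tested in triplicate at dilutions spanning 1–100 µM, starting day 1 after plating, with 0.25% v/v DMSO as control. After 48 h, cells were fixed with cold TCA for 60 min at 4 °C, then SRB-stained. Background-corrected OD was read at 530 nm, and percentage growth was calculated against untreated cells using T0 and end-point OD (NCI formulas).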
(The SRB assay estimates cell density from bound dye.)

Data set [2] has as its system HBL-100. The data set is described as follows: Antiproliferative activity against human HBL100 cells after 48 hrs by SRB assay. The class given is functional. Conditions: HBL-100, 48 h. An outline of the steps:
as §1

Data set [3] deals with HeLa. The data set is described as follows: Antiproliferative activity against human HeLa cells after 48 hrs by SRB assay. The format is functional. The essentials:
as §1

The subject of data set [4] is SW1573. The data set is described as follows: Antiproliferative activity against human SW1573 cells after 48 hrs by SRB assay. The class given is functional. Particulars: SW1573, 48 h. The essentials:
as §1

Data set [5] has as its system T47D. Briefly: Antiproliferative activity against human T47D cells after 48 hrs by SRB assay. The class given is functional. An outline of the steps:
(§2)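 Plated at 5 000 cells/well, per doubling time. Compounds were dissolved in DMSO at 400× the maximum final concentration and tested in triplicate between 1 and 100 µM for 48 h, beginning day 1 after plating, with 0.25% v/v DMSO as control. Cells were then TCA-fixed for 60 min at 4 °C and SRB-stained. Background-corrected OD was read at 530 nm, and percentage growth was derived against untreated control from start and end OD (NCI formulas).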

In data set [6] the test system is WiDr. The data set is described as follows: Antiproliferative activity against human WiDr cells after 48 hrs by SRB assay. The format is functional. The essentials: as §2
Data set [7] can be described thus: Cytotoxicity against human hTERT-BJ cells assessed as cell growth inhibition after 48 hrs SRB assay. The format is cell-based. An outline of the steps: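 BJ-hTert cells were seeded at 10 000/well and exposed from day 1 for 48 h to compounds in triplicate across 1–100 µM. DMSO stocks were 400× the top concentration, with a 0.25% v/v DMSO control. Cells were fixed with ice-cold TCA for 60 min at 4 °C and SRB-stained. Background-corrected OD was read at 530 nm, and percentage growth was computed relative to untreated cells using T0 and final OD (NCI formulas).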

One may read the GI50 as the concentration at which growth is held to half of that of the control.

As for `C[C@]12CC[C@H](O)C[C@@H]1CC[C@@H]1[C@@H]2CC[C@@]2(C)[C@H]1CC[C@@]2(O)CNC(=S)NC1CCCCC1`, the GI50 came to 16 µM in data set [1]; 18 µM in data set [2]; 21 µM in data set [3]; 15 µM in data set [4]; 18 µM in data set [5]; 18 µM in data set [6].
Consider `COC(=O)NC[C@]1(O)CC[C@H]2[C@@H]3CCc4cc(O)ccc4[C@H]3CC[C@@]21C`, for which the 50% growth inhibitory concentration (GI50) amounted to 6.8 µM in data set [1]; 4 µM in data set [2]; 3.5 µM in data set [3]; 5.9 µM in data set [4]; 4.3 µM in data set [5]; 4.9 µM in data set [6].
As for `C[C@]12CC[C@H](O)C[C@@H]1CC[C@@H]1[C@@H]2CC[C@@]2(C)[C@H]1CC[C@@]2(O)CNC(=S)Nc1ccccc1`, the GI50 in data set [1] amounted to 29 µM; in data set [2] it was 27 µM; in data set [3] it was 27 µM; in data set [4], 27 µM; in data set [5], 34 µM; in data set [6] it was 17 µM.
Turning to `C[C@]12CC[C@H](O)C[C@@H]1CC[C@@H]1[C@@H]2CC[C@@]2(C)[C@H]1CC[C@@]2(O)CN`, the GI50 in data set [1] came to 17 µM; in data set [2] it was 20 µM; in data set [3] it was 22 µM; in data set [4], 19 µM; in data set [5], 21 µM; in data set [6], 25 µM.
As for `CCCCNC(=S)NC[C@]1(O)CC[C@H]2[C@@H]3CCc4cc(O)ccc4[C@H]3CC[C@@]21C`, the GI50 is 4.8 µM in data set [1]; 7.2 µM in data set [2]; 4.2 µM in data set [3]; 15 µM in data set [4]; 3.9 µM in data set [5]; 4.4 µM in data set [6].
As for `C[C@]12CC[C@H](O)C[C@@H]1CC[C@@H]1[C@@H]2CC[C@@]2(C)[C@H]1CC[C@@]21CNC(=O)O1`, the 50% growth inhibitory concentration (GI50) came to 3.7 µM in data set [1]; 10 µM in data set [2]; 4 µM in data set [3]; 6 µM in data set [4]; 4.5 µM in data set [5]; 3.8 µM in data set [6]. For the same compound, the concentration for 50% growth inhibition (GI50) at 48 h in data set [7] was below 1 µM.
Regarding `C[C@]12CC[C@@H]3c4ccc(O)cc4CC[C@H]3[C@@H]1CC[C@@]2(O)CN`, the concentration for 50% growth inhibition (GI50) was determined as 39 µM in data set [1]; 34 µM in data set [2]; 27 µM in data set [3]; 43 µM in data set [4]; 30 µM in data set [5]; 22 µM in data set [6].
Consider `C[C@]12CC[C@@H]3c4ccc(O)cc4CC[C@H]3[C@@H]1CC[C@@]21CN=C(NC2CCCCC2)O1`, for which the 50% growth inhibitory concentration (GI50) in data set [1] was determined as 1.1 µM; in data set [2], 1.5 µM; in data set [3], 1.3 µM; in data set [4], 1.5 µM; in data set [5], 0.71 µM; in data set [6] it was 0.34 µM. Further, in data set [7], the GI50 at 48 h was below 1 µM.
As for `C[C@]12CC[C@H](O)CC1=CC[C@@H]1[C@@H]2CC[C@]2(C)C(c3cccnc3)=CC[C@@H]12` [ABIRATERONE], the concentration for 50% growth inhibition (GI50) is 95 µM in data set [1]; above 100 µM in data set [2]; 7.9 µM in data set [3]; 85 µM in data set [4]; 24 µM in data set [5]; 42 µM in data set [6]. In data set [7], the GI50 at 48 h was determined as 4.5 µM.
For `C[C@]12CC[C@@H]3c4ccc(O)cc4CC[C@H]3[C@@H]1CC[C@@]2(O)CNC(=S)Nc1ccccc1`, the concentration for 50% growth inhibition (GI50) in data set [1] stood at 9.8 µM; in data set [2] it was 15 µM; in data set [3], 6.3 µM; in data set [4], 21 µM; in data set [5], 5.7 µM; in data set [6], 4.5 µM.
Take `CCCCNC1=NC[C@@]2(CC[C@H]3[C@@H]4CC[C@H]5C[C@@H](O)CC[C@]5(C)[C@H]4CC[C@@]32C)O1`: the 50% growth inhibitory concentration (GI50) in data set [1] came out at 1.4 µM; in data set [2] it was 2.1 µM; in data set [3], 1.6 µM; in data set [4] it was 1.2 µM; in data set [5], 1.2 µM; in data set [6] it was 0.87 µM. The 50% growth inhibitory concentration (GI50) at 48 h in data set [7] was below 1 µM.
For `C[C@]12CC[C@@H]3c4ccc(O)cc4CC[C@H]3[C@@H]1CC[C@@]2(O)CNC(=S)NC1CCCCC1`, the GI50 in data set [1] turned out to be 4.5 µM; in data set [2], 5.1 µM; in data set [3], 3.3 µM; in data set [4], 14 µM; in data set [5], 3.9 µM; in data set [6], 2.8 µM.
As for `C[C@]12CC[C@@H]3c4ccc(O)cc4CC[C@H]3[C@@H]1CC[C@@]21CNC(=O)O1`, the GI50 in data set [1] worked out at 5.4 µM; in data set [2], 6.3 µM; in data set [3], 1.3 µM; in data set [4], 18 µM; in data set [5], 4.4 µM; in data set [6], 9.2 µM.
For `C[C@]12CC[C@H](O)CC1=CC[C@@H]1[C@@H]2CC[C@]2(C)C(n3cnc4ccccc43)=CC[C@@H]12` [GALETERONE], the GI50 was 3.9 µM in data set [1]; 10 µM in data set [2]; 5.3 µM in data set [3]; 3.9 µM in data set [4]; 2.1 µM in data set [5]; 2.7 µM in data set [6]. Further, the 50% growth inhibitory concentration (GI50) at 48 h in data set [7] came out at 5 µM.
For `CCCCNC(=S)NC[C@]1(O)CC[C@H]2[C@@H]3CC[C@H]4C[C@@H](O)CC[C@]4(C)[C@H]3CC[C@@]21C`, the concentration for 50% growth inhibition (GI50) in data set [1] was 12 µM; in data set [2] it was 13 µM; in data set [3] it was 14 µM; in data set [4] it was 9.4 µM; in data set [5], 5.8 µM; in data set [6], 4.5 µM.
As for `C[C@]12CC[C@@H]3c4ccc(O)cc4CC[C@H]3[C@@H]1CC[C@@]21CN=C(Nc2ccccc2)O1`, the GI50 in data set [1] came out at 2.6 µM; in data set [2], 4.4 µM; in data set [3] it was 3.3 µM; in data set [4] it was 3.4 µM; in data set [5], 2.6 µM; in data set [6] it was 2.6 µM. Also, in data set [7], the GI50 at 48 h came out at 1.4 µM.
As to `C[C@]12CC[C@@H]3c4ccc(OCc5ccccc5)cc4CC[C@H]3[C@@H]1CC[C@@]2(O)CN=[N+]=[N-]`, the GI50 worked out at 13 µM in data set [1]; 22 µM in data set [2]; 2.9 µM in data set [3]; 29 µM in data set [4]; 4.1 µM in data set [5]; 2.4 µM in data set [6].
On to `COC(=O)NC[C@]1(O)CC[C@H]2[C@@H]3CC[C@H]4C[C@@H](O)CC[C@]4(C)[C@H]3CC[C@@]21C`, for which the GI50 worked out at 38 µM in data set [1]; 99 µM in data set [2]; 70 µM in data set [3]; 92 µM in data set [4]; 41 µM in data set [5]; 39 µM in data set [6].
As for `C[C@]12CC[C@H](O)C[C@@H]1CC[C@@H]1[C@@H]2CC[C@@]2(C)[C@H]1CC[C@@]21CN=C(NC2CCCCC2)O1`, the 50% growth inhibitory concentration (GI50) in data set [1] was found to be 1.5 µM; in data set [2], 2 µM; in data set [3], 1.6 µM; in data set [4], 1.5 µM; in data set [5], 1.2 µM; in data set [6], 0.96 µM. For the same compound, in data set [7], the GI50 at 48 h stood at 1.2 µM.
With `CCCCNC1=NC[C@@]2(CC[C@H]3[C@@H]4CCc5cc(O)ccc5[C@H]4CC[C@@]32C)O1`, the GI50 is 1.4 µM in data set [1]; 2.9 µM in data set [2]; 2.1 µM in data set [3]; 2.2 µM in data set [4]; 0.45 µM in data set [5]; 0.34 µM in data set [6]. The concentration for 50% growth inhibition (GI50) at 48 h in data set [7] was below 1 µM.
For `C[C@]12CC[C@H](O)C[C@@H]1CC[C@@H]1[C@@H]2CC[C@@]2(C)[C@H]1CC[C@@]2(O)CN=[N+]=[N-]`, the 50% growth inhibitory concentration (GI50) in data set [1], in data set [2], in data set [3], in data set [4], in data set [5] and in data set [6] was above 100 µM in each case.

Values taken from ChEMBL document CHEMBL4138194, “Synthesis of unprecedented steroidal spiro heterocycles as potential antiproliferative drugs” (Eur J Med Chem, 2018).
